Measured values as given in ChEMBL document CHEMBL5500386, “Design, synthesis and bioactivity evaluation of 4-hydroxycoumarin derivatives as potential anti-inflammatory agents against acute lung injury and colitis” (Eur J Med Chem, 2024).
Calls of active or inactive are those of the source. The calls are words filed in the database; no cut-off is given here.

Key:
[1] = AUC (0 to t) in male Sprague-Dawley rat at 1 mg/kg, iv measured upto 24 hrs by triple quadrupole mass spectrometric analysis; type: ADME, organism-based; settings: in vivo
Summary of the method: (§1)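 Male SD rats (8 weeks, 200 g ± 20 g), n = 3 per route. Oral: 10 mg/kg by gavage in 0.05 % DMSO/normal saline, tail-vein blood at 13 times from 10 min to 24 h. IV: 1 mg/kg tail vein in 5 % DMSO/30 % PEG400/65 % saline, 14 samples from 5 min to 24 h. Heparinised plasma precipitated with acetonitrile containing internal standard. Non-compartmental analysis on mean concentrations.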

[2] = system: J774.A1; assay: Antiinflammatory activity in LPS-induced mouse J774.a1 cells assessed as inhibition of IL-6 production at 10 uM pretreated for 2 hrs followed by LPS stimulation and measured after 30 mins by ELISA relative to control; type: functional; settings: time 2.5 hrs
Summary of the method: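 J774A.1 cells (DMEM, 10 % FBS, 37 °C) treated with 10 μM compound or 4-HC for 2 h, then LPS. After 30 min, IL-6 in medium measured by ELISA. Result is % inhibition, mean ± SEM of three independent experiments.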

[3] = system: Mus musculus; assay: Antiinflammatory activity in DSS-induced male C57BL/6 mouse model of inflammatory bowel disease assessed as increase in colon length at 20 mg/kg, IG administered with compound and DSS for 7 days followed by DSS replacement with distilled water for 3 days; type: functional, organism-based; settings: time 10.0 day
[4] = Acute toxicity in male ICR mouse assessed as histopathological changes in spleen at 500 to 1000 mg/kg, po administered daily for 10 days by H and E staining based analysis; type: organism-based; settings: in vivo, 240 h, dose 500-1000 mg/kg, time 10 day
Summary of the method: (§2)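 Male ICR mice (8 weeks, 30 g ± 2 g), acclimatised 1 week, randomised into 1000 mg/kg, 500 mg/kg and untreated control groups (n = 24 total). Dosed by daily gavage, compound dissolved in 0.5 % DMSO then added to normal saline. Body weight and behaviour recorded daily. Euthanised after 10 days; heart, liver, spleen, lung and kidney examined by H&E staining.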

[5] = system: Mus musculus; assay: Protection against LPS-induced C57BL/6 mouse model of acute lung injury assessed as reduction in IL-6 level in BALF at 20 mg/kg, po administered 3 times for every 12 hrs followed by LPS stimulation at 5 mg/kg and measured after 6 hrs by ELISA; type: functional, organism-based; settings: time 30.0 hrs
Summary of the method: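 C57BL/6 mice, 6 per group. Gavaged at 20 mg/kg three times at 12 h intervals; controls received saline, and dexamethasone 20 mg/kg served as reference. After the last dose, LPS 5 mg/kg given intratracheally. At 6 h, blood collected for serum IL-6 by ELISA. Left lung lavaged with 3 × 200 μL saline, and BALF assayed for IL-6, total protein and neutrophil count. Mean ± SEM, n = 6.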

[6] = system: Mus musculus; assay: Antiinflammatory activity in DSS-induced male C57BL/6 mouse model of inflammatory bowel disease assessed as inhibition of IL-6 release in plasma at 20 mg/kg, IG administered with compound and DSS for 7 days followed by DSS replacement with distilled water for 3 days; type: functional, organism-based; settings: time 10.0 day
[7] = Acute toxicity in male ICR mouse assessed as fatality at 500 to 1000 mg/kg, po administered daily for 10 days and measured daily; type: organism-based; settings: in vivo, 240 h, dose 500-1000 mg/kg, time 10 day; summary of the method: as §2
[8] = Acute toxicity in male ICR mouse assessed as histopathological changes in kidney at 500 to 1000 mg/kg, po administered daily for 10 days by H and E staining based analysis; type: organism-based; settings: in vivo, 240 h, dose 500-1000 mg/kg, time 10 day; summary of the method: as §2
[9] = system: Mus musculus; assay: Antiinflammatory activity in DSS-induced male C57BL/6 mouse model of inflammatory bowel disease assessed as increase in body weight at 20 mg/kg, IG administered with compound and DSS for 7 days followed by DSS replacement with distilled water for 3 days; type: functional, organism-based; settings: time 10.0 day
[10] = system: Mus musculus; assay: Protection against LPS-induced C57BL/6 mouse model of acute lung injury assessed as reduction in immune markers at 20 mg/kg, po administered 3 times for every 12 hrs followed by LPS stimulation at 5 mg/kg and measured after 6 hrs by immunohistochemical staining based analysis; type: functional, organism-based; settings: time 30.0 hrs
Summary of the method: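 LPS-induced ALI in C57BL/6 mice: 20 mg/kg orally three times at 12 h intervals, then intratracheal LPS 5 mg/kg, lungs taken at 6 h. F4/80 IHC: xylene deparaffinisation, citrate pH 6 retrieval for 25 min, primary antibody at 4 °C for 12 h, secondary 1:2000, DAB and hematoxylin. Viewed at ×20.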

[11] = system: Mus musculus; assay: Protection against LPS-induced C57BL/6 mouse model of acute lung injury assessed as reduction in inflammatory cell infiltration in lung at 20 mg/kg, po administered 3 times for every 12 hrs followed by LPS stimulation at 5 mg/kg and measured after 6 hrs by H and E staining based analysis; type: functional, organism-based; settings: time 30.0 hrs
Summary of the method: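 LPS-induced ALI in C57BL/6 mice: 20 mg/kg orally three times at 12 h intervals, then intratracheal LPS 5 mg/kg, killed at 6 h. Lungs paraffin-embedded, cut into 5 μm sections and H&E stained. Viewed at ×20.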

[12] = system: J774.A1; assay: Antiinflammatory activity in LPS-induced mouse J774.A1 cells assessed as reduction in IL-6 mRNA transcription pretreated for 2 hrs followed by LPS stimulation and measured after 6 hrs by RT-qPCR analysis; type: functional, cell-based; settings: dose 2.5-10 µM
Summary of the method: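 J774A.1 or THP-1 cells pretreated with compound for 2 h, then LPS 0.5 μg/mL for 6 h, in triplicate. Total RNA extracted and reverse-transcribed. IL-6 quantified by RT-qPCR over 40 cycles and normalised to β-actin.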

[13] = system: J774.A1; assay: Cytotoxicity against mouse J774.A1 cells assessed as reduction in cell viability at 10 uM measured after 24 hrs by MTT assay; type: toxicity, cell-based; settings: j774.a1, 24 h
Summary of the method: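 J774A.1 cells seeded and incubated 24 h, then exposed to 10 μM compound for 24 h. MTT (5.0 mg/mL) added as 10 % for 4 h, formazan dissolved in DMSO with 30 min shaking, absorbance read at 490 nm. Expressed as % of control.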

[14] = system: J774.A1; assay: Inhibition of LPS-induced MAPK activation in mouse J774.A1 cells assessed as reduction in JNK phosphorylation at 5 to 20 uM pretreated for 2 hrs followed by LPS stimulation and measured after 30 mins by Western blot analysis; type: cell-based; settings: dose 5-20 µM, time 2.5 hrs
Summary of the method: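 J774A.1 macrophages pretreated with 20, 10 or 5 μM for 2 h, then LPS 0.5 μg/mL for 30 min. RIPA lysates quantified by Bradford. 40 μg run on 12.5 % SDS-PAGE and transferred to PVDF. Blocked 1.5 h in BSA, primary antibody overnight at 4 °C, secondary 2 h at room temperature, detected by ECL.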

[15] = biological target: Interleukin-1 receptor-associated kinase 1 (Homo sapiens) (UniProt P51617); assay: Inhibition of IRAK1 (unknown origin) at 10 uM relative to control
Chain of Interleukin-1 receptor-associated kinase 1 (Homo sapiens) (P51617 whole entry, looked up): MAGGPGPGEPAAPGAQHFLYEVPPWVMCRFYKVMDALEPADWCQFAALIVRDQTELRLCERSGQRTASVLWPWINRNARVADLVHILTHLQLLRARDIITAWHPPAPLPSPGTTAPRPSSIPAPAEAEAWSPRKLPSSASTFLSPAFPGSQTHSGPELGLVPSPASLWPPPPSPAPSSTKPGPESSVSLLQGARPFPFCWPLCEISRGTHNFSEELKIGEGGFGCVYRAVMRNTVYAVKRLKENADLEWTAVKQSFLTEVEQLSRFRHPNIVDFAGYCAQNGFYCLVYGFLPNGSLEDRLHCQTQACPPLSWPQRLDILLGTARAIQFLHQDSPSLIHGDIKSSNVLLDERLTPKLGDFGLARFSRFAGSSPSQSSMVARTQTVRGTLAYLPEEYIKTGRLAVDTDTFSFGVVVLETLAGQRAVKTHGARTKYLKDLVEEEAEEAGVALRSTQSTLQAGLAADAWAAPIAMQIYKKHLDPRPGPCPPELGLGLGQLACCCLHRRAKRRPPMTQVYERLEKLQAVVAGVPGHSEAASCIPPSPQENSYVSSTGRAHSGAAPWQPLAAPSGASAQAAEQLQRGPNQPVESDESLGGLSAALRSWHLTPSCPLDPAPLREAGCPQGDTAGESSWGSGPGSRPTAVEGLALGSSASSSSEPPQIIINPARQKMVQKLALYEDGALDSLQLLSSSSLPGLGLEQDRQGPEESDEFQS

[16] = AUC (0 to t) in male Sprague-Dawley rat at 10 mg/kg, po measured upto 24 hrs by triple quadrupole mass spectrometric analysis; type: ADME, organism-based; settings: in vivo; summary of the method: as §1
[17] = AUC (0 to infinity) in male Sprague-Dawley rat at 1 mg/kg, iv measured upto 24 hrs by triple quadrupole mass spectrometric analysis; type: ADME, organism-based; settings: in vivo; summary of the method: as §1

CC(=O)N1CCN(CCOc2cc(=O)oc3ccccc23)CC1
AUC(0-t) at 24 h [1]: 929 ng·h/mL
inhibition at 10 µM [2]: 51.6%
Activity [3]: Active
Activity [4]: Non-Toxic
Activity [5]: Active
Activity [6]: Active
Activity [7]: Non-Toxic
Activity [8]: Non-Toxic
Activity [9]: Active
Activity [10]: Active
Activity [11]: Active
Activity [12]: Dose-Dependent Effect
Activity [13]: Non-Toxic
inhibition [14]: inactive
inhibition [15]: 48.1%
AUC(0-t) at 24 h [16]: 2670 ng·h/mL
AUC(0-inf) [17]: 1020 ng·h/mL
